# From PubChem BioAssay
# The list is not random: actives were taken first. Their share in the collection is about 2.1%.
# Xi reactivation: X-chromosome reactivation activator | XiGFP mouse fibroblasts, % GFP-positive cells imaging, 3 d; cells co-treated with 5-aza-dC sensitizer; scaled so ellipticine positive control = 100% | activation, % at 7.58 µM | 360,000 tested, 0.055% active;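 active = mean normalized replicate activation at least 10% and every replicate at or above 10%; inconclusive = only one of the two criteria met; inactive = mean below 10% and not all replicates reach 10%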;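 also: 0% = median of on-plate neutral control wells and 100% = ellipticine 6 µM median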
#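 material = 68-5-11 XiGFP fibroblast line | medium = DMEM plus 5-aza-dC sensitizer | schedule = 3 days compound exposure | benchmarks = positive control ellipticine, 6 µM final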
# GSIS activator: primary screen for activators of insulin secretion dependent on glucose, INS-1E cells, GLuc reporter luminescence; INS-1E GLuc reporter insulin secretion, 2-3 h; activation, % at 16.6 µM; 370,000 tested, 0.61% active;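 active = lowest replicate activation of at least 40%, so every replicate reaches that level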;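 also: 0% = median of neutral control wells and 100% = median of IBMX positive control wells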
# EWS-Fli inh: EWS/Fli transcriptional activity inhibition; A673 NR0B1-luciferase reporter, viability-normalised; inhibition, % at 12.6 µM; 350,000 tested, 0.67% active;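 active = mean inhibition of at least 50% after viability correction, with every replicate also passing that limit; inconclusive = mean reaches 50% but only one of two replicates passes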;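 also: firefly luciferase signal divided by Alamar Blue viability fluorescence both relative to DMSO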
# PAX8 inh HTS: PAX8 transcriptional activity inhibition | AID 652154 | inhibition, % at 12.6 µM | RMG-I TPO-luciferase reporter, SteadyGlo, 24 h | 360,000 tested, 1.2% active;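 active = mean replicate inhibition at least 60% with every replicate also reaching 60%; inconclusive = only one of the two criteria is met; inactive = mean below 60% and not all replicates reaching 60%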;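 also: luciferase light reporting Pax8 driven TPO promoter activity; plate controls were median of neutral control wells for no effect and mitoxantrone controls for full effect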
# PGC1a acetyl inh: lowers PGC1a acetylation signal in U2OS cells | inhibition, % at 15.6 µM | 350,000 tested, 0.17% active | AlphaScreen anti-acetyl-lysine; with virally co-expressed GCN5 acetyltransferase | AID 651687;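 active = every replicate shows inhibition of at least 40%; inconclusive = mean inhibition at least 40% but some replicate below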;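 also: 0% = neutral control wells and 100% = positive control wells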
# AF4-AF9 inh: MLL-AF4/AF9 protein interaction inhibition; inhibition, % at 10 µM; AID 651704; AlphaScreen, biotin-AF4 peptide binding to FLAG-AF9; 350,000 tested, 0.47% active;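 active = every replicate reaching a set inhibition limit, whatever the replicate mean, cut at about 25% in these data; inconclusive = mean inhibition reaches that limit but some replicates miss it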;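 also: 0% = plate neutral control median and 100% = total signal loss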
# Target sequence (P42568 whole entry, looked up): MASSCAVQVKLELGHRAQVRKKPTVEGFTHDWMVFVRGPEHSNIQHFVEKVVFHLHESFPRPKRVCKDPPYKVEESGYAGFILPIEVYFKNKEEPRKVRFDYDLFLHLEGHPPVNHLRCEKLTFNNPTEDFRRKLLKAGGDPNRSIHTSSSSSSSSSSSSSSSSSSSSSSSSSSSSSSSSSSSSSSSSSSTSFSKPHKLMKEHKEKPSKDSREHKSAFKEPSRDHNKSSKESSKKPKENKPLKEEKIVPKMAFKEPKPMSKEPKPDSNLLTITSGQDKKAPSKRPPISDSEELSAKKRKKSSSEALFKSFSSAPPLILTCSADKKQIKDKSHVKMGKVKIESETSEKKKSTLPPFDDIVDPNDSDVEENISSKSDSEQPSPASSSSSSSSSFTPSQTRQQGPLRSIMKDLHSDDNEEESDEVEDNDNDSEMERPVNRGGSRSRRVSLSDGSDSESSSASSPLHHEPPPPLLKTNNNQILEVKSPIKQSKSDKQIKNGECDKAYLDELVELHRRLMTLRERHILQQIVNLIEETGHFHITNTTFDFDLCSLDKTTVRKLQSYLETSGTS
# Numbers without * were called inactive; ? = inconclusive; . = not tested or not shown; ! = not confirmed by another sample.
SMILES,Xi reactivation,GSIS activator,EWS-Fli inh,PAX8 inh HTS,PGC1a acetyl inh,AF4-AF9 inh
C=CC[C@@H](CC(=O)N(CCO)Cc1ccccc1)C(=O)NC[C@H](OC(=O)[C@@H](CC=C)Cc1ccc(F)cc1)c1ccccc1,-0.3,-30.3,-2.3,83.6*,.,0.0
CN(C)c1ccc(/C=C(\NC(=O)c2ccccc2)C(=O)NCCN2CCOCC2)cc1,-0.1,40.5*,0.1,-7.8,1.6,0.9
CCSc1cc(N2CCCC2)nc(-c2ccc(Cl)cc2)n1,0.0,9.6,-4.2,-35.2,5.9,-4.8
CN(CC(=O)Nc1cccc2ccccc12)C(=O)c1ccc(NC(=O)CC#N)cc1,0.0,19.4,6.4,16.6,-11.0,0.0
O=C(c1cccnc1)N1CC(=O)N2[C@H](C1)[C@@H](c1ccc(C#CCC3CCCC3)cc1)[C@@H]2CO,0.1,-6.6,-0.1,21.3,-3.2,4.3
O=C(Nc1ccc(S(=O)(=O)NC2=NCCCCC2)cc1)c1ccc([N+](=O)[O-])s1,0.4,-38.8,59.4*,94.8*,-43.0,-1.6
O=C(C=Cc1ccccc1)CC(c1ccccc1)N1CCOCC1 (centres undefined),2.1,-29.1,58.9*,25.4,11.6,2.3
CCN(c1cccc(C)c1)S(=O)(=O)c1ccc(-c2cc(C)no2)s1,0.3,12.8,55.3*,27.7,6.3,-0.2
CCOC(=O)[C@]12CCCC=C1N(Cc1ccccc1)C(=O)[C@H](CC(=O)N1CCN(C(=O)c3ccco3)CC1)C2,0.0,.,-8.2,70.6*,.,-2.9
O=C(NCCCN1CCOCC1)c1ccc(CNS(=O)(=O)c2ccc(Br)cc2)cc1,0.0,-1.9,4.7,131.7*,.,-2.3
C[C@@H]1CN([C@H](C)CO)C(=O)c2cccc(NS(=O)(=O)c3cccs3)c2O[C@@H]1CN(C)S(=O)(=O)c1cccs1,-0.1,-11.2,-5.7,-6.2,-6.7,-11.9
COCC(=O)N(C)C[C@@H]1Oc2cc(-c3ccc(C)cc3)ccc2S(=O)(=O)N([C@@H](C)CO)C[C@@H]1C,0.7,3.6,-11.1,.,7.1,-1.5
O=C(C[C@H]1C=C[C@H](NC(=O)CC2CC2)[C@H](CO)O1)NCc1ccccc1,-0.4,7.3,-4.6,.,3.1,-2.8
O=[N+]([O-])c1cccc(-c2cnc3ccccc3n2)c1,-0.1,-14.1,-41.3,-9.4,.,0.8
O=C1c2ccccc2C(=O)c2[nH]c(=O)[nH]c21,-0.1,-1.9,4.4,91.5*,.,-5.5
COc1cc(C2c3cc4c(cc3C(O)C3COCC23)OCO4)cc(OC)c1OC (centres undefined),0.3,4.4,-0.6,.,-9.4,0.6
CCN(CC)c1ccc(NC2=C(Cl)C(=O)c3ccccc3C2=O)cc1,.,.,.,.,68.0*,.
Cn1nnnc1Sc1ncnc2scc(-c3ccc(F)cc3)c12,.,60.7*,.,108.1*,-21.0,.
CC(C)C[C@H](NC(=O)c1[nH]cnc1C(=O)N[C@@H](C)c1ccccc1)C(=O)OC(C)(C)C,0.0,88.3*,4.8,12.1,.,.
COC(=O)c1cn(CCNC(=O)[C@H](Cc2ccccc2)NS(=O)(=O)c2ccc(C)cc2)nn1,.,.,-3.5,13.5,10.7,-6.2
CCn1cc([N+](=O)[O-])c(C(=O)NCc2ccc3c(c2)OCO3)n1,0.3,6.0,2.5,-2.8,42.5*,1.1
CCN1CCc2c(sc(NC(=O)Nc3ccc(Cl)c(Cl)c3)c2C(N)=O)C1,104.6*,-7.0,-5.2,2.0,3.6,-79.0
CNCCC=C1c2ccccc2CCc2ccccc21,0.0,.,6.4,10.9,-35.0,37.6*!
CCc1ccc(-c2cc(C(=O)N/N=C/c3ccco3)[nH]n2)cc1,-0.1,-5.4,-4.0,-100.1,.,-3.8
C[C@@H]1CN([C@H](C)CO)S(=O)(=O)c2ccc(/C=C/c3ccccc3)cc2O[C@@H]1CN(C)C(=O)Nc1cc(F)ccc1F,-0.3,-6.6,4.0,42.7,-1.5,1.3
SMILES,Xi reactivation,GSIS activator,EWS-Fli inh,PAX8 inh HTS,PGC1a acetyl inh,AF4-AF9 inh
O=C(C[C@@H]1CC[C@H](NC(=O)Nc2cc(F)ccc2F)[C@H](CO)O1)Nc1ccccc1,0.2,-23.3,8.3,.,16.1,0.6
CCC(=O)N1CC2(C1)[C@H](c1ccc(-c3ccccc3)cc1)[C@H](CO)N2C(C)=O,0.3,-3.1,.,.,.,.
CN1[C@H](C(=O)NC2CCCC2)[C@@H](CO)[C@@H]2Cn3c(ccc(-c4cccc(F)c4)c3=O)[C@@H]21,0.0,1.3,-0.8,.,-10.4,-1.4
C[C@H](CO)N1C[C@H](C)[C@@H](CN(C)Cc2cccc(C(=O)O)c2)Oc2ncc(C#C[C@@H](C)O)cc2C1=O,0.2,7.6,-10.4,.,-4.1,-5.5
CCOC(=O)C1=C(COC(=O)Cc2ccccc2F)NC(=O)NC1C (centres undefined),0.0,42.4*,1.6,7.7,.,0.9
CCCC(=O)N1CC2(CCN(C(=O)CC3CC3)CC2)c2c(n(C)c3cc(OC)ccc23)[C@H]1CO,0.0,-10.6,.,.,.,.
CC(C)c1ccc(NC(=O)CSc2nc3ccsc3c(=O)n2Cc2ccc(C(=O)O)cc2)cc1,-0.1,-25.8,.,-2.5,59.0*,-1.3
COc1ccc(N/N=C(\C#N)C(N)=O)cc1,0.6,-2.6,-4.3,-7.8,.,-5.9
C[C@H](CO)N1C[C@H](C)[C@@H](CN(C)C(=O)NC2CCCC2)Oc2cc(C#Cc3ccc(F)cc3)ccc2S1(=O)=O,-0.5,-17.0,12.3,.,14.4,-2.6
COc1ccc2c(c1)[C@@]1(OCCC=C[C@H]1C)C(=O)N2CC1CC1,0.4,53.0*,-8.6,-16.4,.,.
COc1ccc(CNC(=O)CN2C(=O)NC3(CCCCCC3)C2=O)cc1,0.0,61.6*,5.9,6.7,10.5,-3.0
CCNC(=O)C[C@@H]1CC[C@H]2[C@@H](COc3ccc(NC(=O)Nc4ccccc4C)cc3C(=O)N2C)O1,0.0,3.7,3.7,3.6,6.8,-0.4
Cc1cccc(C(=O)N[C@H](C(=O)Nc2nc3ccccc3[nH]2)C(C)C)c1,0.0,5.3,56.0*,58.5,.,-2.1
OC[C@@H]1CN(Cc2ccccc2)C[C@H](n2cnc3c(NCc4ccc(F)cc4)ncnc32)O1,0.0,-29.0,-61.3,-15.5,?,3.4
O=C(CCl)Nc1cc(SCC(O)CO)cc([N+](=O)[O-])c1 (centres undefined),0.4,-8.3,47.0,108.3*,52.5*,1.1
C[C@H]1CN([C@@H](C)CO)C(=O)c2cc(NC(=O)NC3CCCCC3)ccc2O[C@H]1CN(C)Cc1ccccc1,-1.1,-5.6,-0.5,-14.1,-0.5,32.6*
